# PubChem BioAssay
# The source made the active and inactive calls.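 Rule for the calls, unless noted: active = calcium signal cut by more than 3 SD below the full-agonist control yet still positive, in both repeats and the earlier primary screen; inactive = the rest.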
# Tested on: TRPC4 beta (transient receptor potential cation channel C4), mouse
# Assay: positive allosteric modulators of mouse TRPC4, confirmation, cell-based, Fluo-4, HEK293 TRPC4beta/mu-opioid (AID 2555;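 active = primary screen hit whose calcium fluorescence ratio, in both repeats, exceeds the weak agonist control mean by 3 SD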)
# Settings: DAMGO EC20, Fluo-4 calcium flux, at 10 µM; active compounds read high
row,Compound,outcome
1,CC(C)C(NC(=O)c1ccc(C(C)(C)C)cc1)C(=O)NCC(c1ccccc1)N(C)C (stereo not drawn),inactive
2,CN(C)CCCN(C(=O)c1ccc(S(=O)(=O)N2CCCC2)cc1)c1nc2c(F)cc(F)cc2s1,inactive
3,CCC1CCCCN1CCN1C(=O)C2C(C(=O)Nc3ccc(OC)cc3)C3C=CC2(O3)C1C(=O)NC1CCCCC1 (stereo not drawn),inactive
4,Cc1cc(Nc2ccc(C)c(C)c2)c2ccccc2n1,inactive
5,CCCc1nc2ccccc2n1Cc1ccccc1OC,inactive
6,CCCCOc1ccc(Nc2cc(Cl)ccc2C(=O)O)cn1,inactive
7,N#Cc1c(N)sc2c1CCCCCC2,inactive
8,Cc1cc(OCc2cc(C(=O)NCCN3CCCCC3CO)no2)cc(C)c1Cl (stereo not drawn),inactive
9,Cc1cccc(C)c1-n1cccc1/C=C1\SC(=S)N(c2cccc(C(=O)O)c2)C1=O,inactive
10,Clc1ccc(COc2ccccc2CNCc2cccnc2)cc1,inactive
11,C=CCOc1ccc(C2CC(C)=NN2c2ccccc2)cc1 (stereo not drawn),inactive
12,CCCCN=C(Nc1ccc(Cl)cc1)c1cccnc1,inactive
13,OCc1ccccc1CNCc1ccccc1,inactive
14,Cc1ccc(Nc2cc(C)nc3ccc(C)cc23)cc1,inactive
15,C=CCSc1nnc2n(-c3ccccc3OC)c(=O)c3c4c(sc3n12)CCC4,inactive
16,Cc1ccc(NC(=O)CN2CCc3ccccc3C2)cc1F,inactive
17,c1ccc(CN2CCN(Cc3c[nH]c4ccccc34)CC2)cc1,inactive
18,OCCNc1nc2ccccc2n1CCN1CCCCC1,inactive
19,COc1ccc(NC(=O)c2c[nH]n3c(=O)cc(C4CCN(C(=O)OC(C)(C)C)CC4)nc23)cc1Cl,inactive
20,CC1CCCN1CC#CC(O)(c1ccccc1)c1ccccc1 (stereo not drawn),inactive

row,Compound,outcome
1,CCOC(=O)c1c(N)sc(C(O)(C(F)(F)F)C(F)(F)F)c1-c1ccccc1,inactive
2,CCCCN(Cc1ccccc1)C(=O)C1CCN(Cc2sccc2C)CC1,inactive
3,CCc1ccc2nc3nc(C)cc(C)c3c(N)c2c1,inactive
4,Cc1ccc(C)c(S(=O)(=O)/N=C2\C=C(NS(=O)(=O)c3ccccc3)C(=O)c3ccccc32)c1,inactive
5,Cc1ccn2c(-c3csc(NCc4ccco4)n3)c(C)nc2c1,inactive
6,CCCCC(=O)N(c1ccc(C(=O)O)cc1)c1nc(-c2ccc(Cl)cc2)c(CC)s1,inactive
7,CC(=O)c1ccc2c(c1)N(C)c1ccccc1S2,inactive
8,Cc1ccc2c(c1)N(C(=O)CCC(=O)Nc1ccccc1Br)CC(C)O2 (stereo not drawn),inactive
9,OCC1(CCCc2ccccc2)CCN(Cc2cc(F)ccc2F)CC1,inactive
10,CC(C)c1ccc(S(=O)(=O)/N=C2\C=C(NS(=O)(=O)c3ccccc3)C(=O)c3ccccc32)cc1,inactive
11,Cc1cc(NCc2ccccc2)nc(N2CCOCC2)n1,inactive
12,CCOc1ccc(NC(=O)c2c[nH]n3c(=O)cc(C4CCN(C(=O)OC(C)(C)C)CC4)nc23)cc1,inactive
13,COCCn1c(SCc2cc(C(C)=O)ccc2OC)nc2cc(Cl)ccc2c1=O,inactive
14,CCc1cc(C(c2cccc(OC)c2)N2CCOCC2)c(NC(=O)c2ccccc2)s1 (stereo not drawn),inactive
15,CC(=O)Nc1ccc(S(=O)(=O)NC2=C(N3CCN(Cc4ccccc4)CC3)C(=O)c3ccccc3C2=O)cc1,inactive
16,COc1ccc(C2=NN(C(=O)c3ccccc3)C(c3ccc(OC)c(OC)c3)C2)c(O)c1 (stereo not drawn),inactive
17,COc1cccc(CNC(=O)CCC2CCCN(Cc3cc(Cl)ccc3O)C2)c1 (stereo not drawn),inactive
18,Cc1c(CN2CCC(n3nccc3NC(=O)CCc3ccccc3)CC2)cnn1C,inactive
19,CCOC(=O)C(C)Sc1nc2c(c(=O)[nH]c(=O)n2C)n1Cc1ccc(Cl)cc1 (stereo not drawn),inactive

# Target: Short transient receptor potential channel 4 (Mus musculus) (UniProt Q9QUQ5)
# Sequence (Q9QUQ5 whole entry, looked up): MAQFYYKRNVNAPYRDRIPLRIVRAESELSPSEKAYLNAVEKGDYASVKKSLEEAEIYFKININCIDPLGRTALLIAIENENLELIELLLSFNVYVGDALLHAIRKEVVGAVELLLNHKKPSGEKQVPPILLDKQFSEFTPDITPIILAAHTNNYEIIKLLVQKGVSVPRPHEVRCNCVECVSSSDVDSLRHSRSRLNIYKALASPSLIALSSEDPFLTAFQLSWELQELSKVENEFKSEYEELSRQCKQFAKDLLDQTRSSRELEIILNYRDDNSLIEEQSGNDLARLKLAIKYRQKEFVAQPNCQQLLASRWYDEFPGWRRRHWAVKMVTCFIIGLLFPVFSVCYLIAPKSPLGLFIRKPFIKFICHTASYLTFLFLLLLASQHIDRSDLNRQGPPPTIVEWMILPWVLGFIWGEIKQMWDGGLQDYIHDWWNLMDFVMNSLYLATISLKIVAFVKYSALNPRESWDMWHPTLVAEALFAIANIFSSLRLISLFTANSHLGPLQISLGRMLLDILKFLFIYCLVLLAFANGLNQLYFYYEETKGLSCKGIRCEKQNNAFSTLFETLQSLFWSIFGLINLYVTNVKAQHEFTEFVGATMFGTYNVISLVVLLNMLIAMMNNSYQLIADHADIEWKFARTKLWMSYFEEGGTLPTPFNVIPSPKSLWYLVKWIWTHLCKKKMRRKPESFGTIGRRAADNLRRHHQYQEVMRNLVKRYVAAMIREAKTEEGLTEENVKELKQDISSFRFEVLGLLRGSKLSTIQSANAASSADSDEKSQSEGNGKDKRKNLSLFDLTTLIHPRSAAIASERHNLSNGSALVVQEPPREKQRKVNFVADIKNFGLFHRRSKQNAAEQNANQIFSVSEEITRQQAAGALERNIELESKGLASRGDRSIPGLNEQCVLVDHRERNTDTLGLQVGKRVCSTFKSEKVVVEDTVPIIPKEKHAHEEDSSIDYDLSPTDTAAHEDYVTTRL
# Assay: inhibitors of mouse TRPC4 channel, confirmation, cell-based, Fluo4, HEK293 TRPC4beta/mu-opioid (AID 2636)
# Settings: DAMGO, Fluo4 calcium flux, at 10 µM; active compounds read high
# Procedure, shortened: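 Assay system: HEK293 cells stably co-expressing mouse TRPC4beta and mu-opioid receptor / Also added: DAMGO agonist, submaximal followed by maximal addition / Compound dosing: single final compound concentration of 10 µM / Times: compound pre-incubation 110 s before DAMGO / Detection: Fluo4 calcium flux fluorescence, kinetic read / Replicates: duplicate wells for each compound, averaged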
Compound,inhibition,outcome
CC(C)C(NC(=O)c1ccc(C(C)(C)C)cc1)C(=O)NCC(c1ccccc1)N(C)C (stereo not drawn),82% (active),
CN(C)CCCN(C(=O)c1ccc(S(=O)(=O)N2CCCC2)cc1)c1nc2c(F)cc(F)cc2s1,68% (active),
CCC1CCCCN1CCN1C(=O)C2C(C(=O)Nc3ccc(OC)cc3)C3C=CC2(O3)C1C(=O)NC1CCCCC1 (stereo not drawn),96% (active),
Cc1cc(Nc2ccc(C)c(C)c2)c2ccccc2n1,99% (active),
CCCc1nc2ccccc2n1Cc1ccccc1OC,88% (active),
CCCCOc1ccc(Nc2cc(Cl)ccc2C(=O)O)cn1,,inactive
N#Cc1c(N)sc2c1CCCCCC2,94% (active),
Cc1cc(OCc2cc(C(=O)NCCN3CCCCC3CO)no2)cc(C)c1Cl (stereo not drawn),93% (active),
Cc1cccc(C)c1-n1cccc1/C=C1\SC(=S)N(c2cccc(C(=O)O)c2)C1=O,89% (active),
Clc1ccc(COc2ccccc2CNCc2cccnc2)cc1,94% (active),
C=CCOc1ccc(C2CC(C)=NN2c2ccccc2)cc1 (stereo not drawn),84% (active),
CCCCN=C(Nc1ccc(Cl)cc1)c1cccnc1,82% (active),
OCc1ccccc1CNCc1ccccc1,95% (active),
Cc1ccc(Nc2cc(C)nc3ccc(C)cc23)cc1,,inactive
C=CCSc1nnc2n(-c3ccccc3OC)c(=O)c3c4c(sc3n12)CCC4,58% (active),
Cc1ccc(NC(=O)CN2CCc3ccccc3C2)cc1F,88% (active),
c1ccc(CN2CCN(Cc3c[nH]c4ccccc34)CC2)cc1,88% (active),
OCCNc1nc2ccccc2n1CCN1CCCCC1,91% (active),
COc1ccc(NC(=O)c2c[nH]n3c(=O)cc(C4CCN(C(=O)OC(C)(C)C)CC4)nc23)cc1Cl,86% (active),
CC1CCCN1CC#CC(O)(c1ccccc1)c1ccccc1 (stereo not drawn),79% (active),

Compound,inhibition,outcome
CCOC(=O)c1c(N)sc(C(O)(C(F)(F)F)C(F)(F)F)c1-c1ccccc1,66% (active),
CCCCN(Cc1ccccc1)C(=O)C1CCN(Cc2sccc2C)CC1,90% (active),
CCc1ccc2nc3nc(C)cc(C)c3c(N)c2c1,96% (active),
Cc1ccc(C)c(S(=O)(=O)/N=C2\C=C(NS(=O)(=O)c3ccccc3)C(=O)c3ccccc32)c1,92% (active),
Cc1ccn2c(-c3csc(NCc4ccco4)n3)c(C)nc2c1,96% (active),
CCCCC(=O)N(c1ccc(C(=O)O)cc1)c1nc(-c2ccc(Cl)cc2)c(CC)s1,52% (active),
CC(=O)c1ccc2c(c1)N(C)c1ccccc1S2,84% (active),
Cc1ccc2c(c1)N(C(=O)CCC(=O)Nc1ccccc1Br)CC(C)O2 (stereo not drawn),90% (active),
OCC1(CCCc2ccccc2)CCN(Cc2cc(F)ccc2F)CC1,92% (active),
CC(C)c1ccc(S(=O)(=O)/N=C2\C=C(NS(=O)(=O)c3ccccc3)C(=O)c3ccccc32)cc1,81% (active),
Cc1cc(NCc2ccccc2)nc(N2CCOCC2)n1,95% (active),
CCOc1ccc(NC(=O)c2c[nH]n3c(=O)cc(C4CCN(C(=O)OC(C)(C)C)CC4)nc23)cc1,50% (active),
COCCn1c(SCc2cc(C(C)=O)ccc2OC)nc2cc(Cl)ccc2c1=O,78% (active),
CCc1cc(C(c2cccc(OC)c2)N2CCOCC2)c(NC(=O)c2ccccc2)s1 (stereo not drawn),62% (active),
CC(=O)Nc1ccc(S(=O)(=O)NC2=C(N3CCN(Cc4ccccc4)CC3)C(=O)c3ccccc3C2=O)cc1,72% (active),
COc1ccc(C2=NN(C(=O)c3ccccc3)C(c3ccc(OC)c(OC)c3)C2)c(O)c1 (stereo not drawn),66% (active),
COc1cccc(CNC(=O)CCC2CCCN(Cc3cc(Cl)ccc3O)C2)c1 (stereo not drawn),93% (active),
Cc1c(CN2CCC(n3nccc3NC(=O)CCc3ccccc3)CC2)cnn1C,94% (active),
CCOC(=O)C(C)Sc1nc2c(c(=O)[nH]c(=O)n2C)n1Cc1ccc(Cl)cc1 (stereo not drawn),93% (active),
